Data reported in ChEMBL document CHEMBL4359838, “Glucopyranosylidene-spiro-imidazolinones, a New Ring System: Synthesis and Evaluation as Glycogen Phosphorylase Inhibitors by Enzyme Kinetics and X-ray Crystallography” (J Med Chem, 2019).
Activity calls are given as the source filed them. The calls are words filed in the database; no cut-off is given here.

Experiments:
[1] = Inhibition of rabbit muscle Glycogen phosphorylase a using glucose-1-phosphate as substrate; parameters: species or system Oryctolagus cuniculus
Summary of the method: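 Rabbit muscle GPa (3 μg/mL) was run at 30 °C in the glycogen-synthesis direction in 30 mM imidazole/HCl pH 6.8 containing 60 mM KCl, 0.6 mM EDTA, 0.6 mM DTT and 0.2% w/v glycogen, without AMP. Glc-1-P was 2, 3, 4, 6 and 10 mM with varied inhibitor. Inorganic phosphate release was measured; Ki came from the Km(app) versus [inhibitor] fit.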

[2] = Inhibition of human liver Glycogen phosphorylase a using glucose-1-phosphate as substrate
Summary of the method: (§1)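 Human liver GPa (1 μg/mL) assayed at 30 °C toward glycogen synthesis in 30 mM imidazole/HCl pH 6.8 with 60 mM KCl, 0.6 mM EDTA, 0.6 mM DTT, 0.2% w/v glycogen and no AMP. Glc-1-P was varied at 1, 2, 3, 4 and 6 mM against several inhibitor levels. Released Pi was read; Ki came from Km(app) versus [inhibitor] by weighted nonlinear regression.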

Homo sapiens [3] = organism: Homo sapiens; experiment: Competitive inhibition of human liver Glycogen phosphorylase a up to 650 uM using glucose-1-phosphate as substrate by Lineweaver-Burk plot analysis; summary of the method: as §1
Oryctolagus cuniculus = organism: Oryctolagus cuniculus; experiment: Inhibition of rabbit muscle Glycogen phosphorylase b at 625 uM using glucose-1-phosphate as substrate in presence of AMP relative to control
[4] = Inhibition of rabbit muscle Glycogen phosphorylase b using glucose-1-phosphate as substrate in presence of AMP; parameters: species or system Oryctolagus cuniculus
Summary of the method: (§2)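 Rabbit muscle GPb (3 μg/mL) was assayed at 30 °C for glycogen synthesis in 30 mM imidazole/HCl pH 6.8 with 60 mM KCl, 0.6 mM EDTA, 0.6 mM DTT, 0.2% w/v glycogen and 1 mM AMP. Glc-1-P was varied (2, 3, 4, 6, 10 mM) at several inhibitor concentrations. Pi release gave initial rates; Ki came from Km(app) versus [inhibitor] by nonlinear regression.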

Homo sapiens [5] = organism: Homo sapiens; experiment: Competitive inhibition of human liver Glycogen phosphorylase a up to 35 uM using glucose-1-phosphate as substrate by Lineweaver-Burk plot analysis; summary of the method: as §1
Homo sapiens [6] = organism: Homo sapiens; experiment: Competitive inhibition of human liver Glycogen phosphorylase a up to 3 uM using glucose-1-phosphate as substrate by Lineweaver-Burk plot analysis; summary of the method: as §1
[7] = Inhibition of Glycogen phosphorylase in human HepG2 cells incubated for 2 hrs; format: cell-based
Summary of the method: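 HepG2 cells were precultured in 25 mmol/L glucose with 10 nM insulin to load glycogen. They were then shifted to 5 mmol/L glucose with inhibitor at 80–516 μM for 2 h to drive glycogenolysis. GP activity was read spectrophotometrically in the whole homogenate, and IC50 was derived from the concentration series.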

HepG2 = experiment: Cytotoxicity against human HepG2 cells at 80 to 516 uM incubated for 2 hrs; format: cell-based; settings: hepg2, 2 h
Homo sapiens [8] = organism: Homo sapiens; experiment: Competitive inhibition of human liver Glycogen phosphorylase a up to 1000 uM using glucose-1-phosphate as substrate by Lineweaver-Burk plot analysis
Homo sapiens [9] = organism: Homo sapiens; experiment: Competitive inhibition of human liver Glycogen phosphorylase a up to 180 uM using glucose-1-phosphate as substrate by Lineweaver-Burk plot analysis; summary of the method: as §1
Homo sapiens [10] = organism: Homo sapiens; experiment: Competitive inhibition of human liver Glycogen phosphorylase a up to 10 uM using glucose-1-phosphate as substrate by Lineweaver-Burk plot analysis; summary of the method: as §1
[11] = Inhibition of rabbit muscle Glycogen phosphorylase b using alpha-D-glucose-1-phosphate as substrate in presence of AMP by dixon plot analysis; parameters: species or system Oryctolagus cuniculus; summary of the method: as §2

| Ki [1] | Ki [2] | inhibition (Oryctolagus cuniculus) | Ki [4] | SMILES | also measured |
| --- | --- | --- | --- | --- | --- |
| 212 µM | 371 µM | 25% |  | O=C1N=C(c2ccc3ccccc3c2)N[C@]12O[C@H](CO)[C@@H](O)[C@H](O)[C@H]2O | inhibition (Homo sapiens [3]): Active |
| 6.6 µM | 22.2 µM |  | 13 µM | O=C1N=C(c2cccc3ccccc23)N[C@@]12O[C@H](CO)[C@@H](O)[C@H](O)[C@H]2O | inhibition (Homo sapiens [5]): Active |
|  |  |  | 3.1 µM | O=C1NC(=O)[C@@]2(N1)O[C@H](CO)[C@@H](O)[C@H](O)[C@H]2O |  |
| 1.13 µM | 1.72 µM |  | 2.11 µM | O=C1N=C(c2ccc3ccccc3c2)N[C@@]12O[C@H](CO)[C@@H](O)[C@H](O)[C@H]2O | inhibition (Homo sapiens [6]): Active; IC50 [7]: 177 µM; Activity (HepG2): Non-Toxic |
|  |  |  | 105 to 320 µM | O=C1NC(=O)[C@]2(N1)O[C@H](CO)[C@@H](O)[C@H](O)[C@H]2O |  |
| 653 µM | 1170 µM | inactive |  | O=C1N=C(c2cccc3ccccc23)N[C@]12O[C@H](CO)[C@@H](O)[C@H](O)[C@H]2O | inhibition (Homo sapiens [8]): Active |
|  |  | inactive |  | O=C1N=C(c2ccc(C(F)(F)F)cc2)N[C@]12O[C@H](CO)[C@@H](O)[C@H](O)[C@H]2O |  |
|  |  | inactive |  | O=C1N=C(c2ccc(C(F)(F)F)cc2)N[C@@]12O[C@H](CO)[C@@H](O)[C@H](O)[C@H]2O |  |
| 34.2 µM | 96.7 µM |  | 136 µM | O=C1N=C(c2ccccc2)N[C@]12O[C@H](CO)[C@@H](O)[C@H](O)[C@H]2O | inhibition (Homo sapiens [9]): Active |
| 4.5 µM | 8.4 µM |  | 9 µM | O=C1N=C(c2ccccc2)N[C@@]12O[C@H](CO)[C@@H](O)[C@H](O)[C@H]2O | inhibition (Homo sapiens [10]): Active |
|  |  |  |  | OC[C@H]1O[C@]2(ON=C(c3ccccc3)S2)[C@H](O)[C@@H](O)[C@@H]1O | Ki [11]: 26 µM |
|  |  |  | 5.1 µM | O=C1NC(=S)N[C@@]12O[C@H](CO)[C@@H](O)[C@H](O)[C@H]2O |  |
